Measured values taken from ChEMBL document CHEMBL1130209, “A novel series of 2,5-substituted tryptamine derivatives as vascular 5HT1B/1D receptor antagonists” (J Med Chem, 1997).
Active and inactive are the calls of the source. The rule behind the calls is not given here.

Assays:
Type in all cases: tissue-based
Details in all cases: Oryctolagus cuniculus, target entry is the homologue from another species
[1] = biological target: 5-hydroxytryptamine receptor 2A (Homo sapiens) (UniProt P28223); assay: Dissociation equilibrium constant against the vascular 5-hydroxytryptamine 2A receptor in the rabbit […] aorta
5-hydroxytryptamine receptor 2A (Homo sapiens), sequence (P28223 whole entry): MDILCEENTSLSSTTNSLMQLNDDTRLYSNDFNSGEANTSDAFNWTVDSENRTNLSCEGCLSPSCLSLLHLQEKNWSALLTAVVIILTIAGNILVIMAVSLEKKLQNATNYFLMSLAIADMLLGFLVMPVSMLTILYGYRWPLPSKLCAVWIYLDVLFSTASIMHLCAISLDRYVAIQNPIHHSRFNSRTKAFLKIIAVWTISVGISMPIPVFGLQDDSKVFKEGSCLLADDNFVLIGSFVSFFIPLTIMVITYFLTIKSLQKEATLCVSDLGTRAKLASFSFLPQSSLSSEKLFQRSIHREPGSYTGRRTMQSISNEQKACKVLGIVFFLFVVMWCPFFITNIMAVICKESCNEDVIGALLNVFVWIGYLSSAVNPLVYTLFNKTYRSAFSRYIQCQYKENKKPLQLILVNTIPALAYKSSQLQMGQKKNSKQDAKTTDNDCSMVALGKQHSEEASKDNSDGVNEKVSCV

[2] = biological target: 5-hydroxytryptamine receptor 1B (Homo sapiens) (UniProt P28222); assay: Dissociation equilibrium constant against the vascular 5-hydroxytryptamine 1B like receptor in the rabbit saphenous vein
5-hydroxytryptamine receptor 1B (Homo sapiens), sequence (P28222 whole entry): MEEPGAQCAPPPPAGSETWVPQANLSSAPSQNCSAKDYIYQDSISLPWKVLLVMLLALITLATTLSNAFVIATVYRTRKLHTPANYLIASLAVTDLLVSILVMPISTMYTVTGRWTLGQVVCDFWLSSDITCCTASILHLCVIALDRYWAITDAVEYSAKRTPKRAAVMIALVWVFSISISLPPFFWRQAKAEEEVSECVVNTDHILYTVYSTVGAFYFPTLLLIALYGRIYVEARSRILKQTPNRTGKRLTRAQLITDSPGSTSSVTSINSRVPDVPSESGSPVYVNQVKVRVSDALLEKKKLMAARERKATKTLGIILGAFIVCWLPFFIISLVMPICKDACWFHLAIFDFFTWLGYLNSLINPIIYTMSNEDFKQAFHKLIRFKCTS
Procedure, shortened: (§1)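 Saphenous vein rings (4–5 mm) from male New Zealand white rabbits, killed with pentobarbitone 80 mg/kg iv and exsanguination, mounted on tungsten wires. Phenoxybenzamine 0.3 μM for 30 min, washed out, 1 μM 5HT viability check. Cumulative 5HT curve, then after 60 min recovery a test compound curve. Non-agonists tested as 5HT antagonists, giving apparent pKB.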

[3] = biological target: 5-hydroxytryptamine receptor 1B (Homo sapiens) (UniProt P28222); assay: The dissociation equilibrium constant (pKB=-log KB) of compound was determined against the vascular 5-hydroxytryptamine 1B like receptor in the rabbit saphenous vein(RbSV); NS=non surmountable; procedure, shortened: as §1

Compound | pKB [1] | pKB [2] | pKB [3]
COC(=O)c1[nH]c2ccc(CCN3C(=O)CNC3=O)cc2c1CCN(C)C | < 5 | 6.97 | –
CCOC(=O)c1[nH]c2ccc(CN3C(=O)CNC3=O)cc2c1CCN(C)C | 5.86 | 5.32 | –
CCOC(=O)c1[nH]c2ccc(CCN3C(=O)CCC3=O)cc2c1CCN(C)C | 6.3 | 6.78 | –
CCOC(=O)c1[nH]c2ccc(CN3C(=O)NC(C)(C)C3=O)cc2c1CCN(C)C | 5.52 | 6.54 | –
CCOC(=O)c1[nH]c2ccc(CCN3C(=O)CSC3=O)cc2c1CCN(C)C | 7.56 | 7.72 | –
CC(C)OC(=O)c1[nH]c2ccc(CCN3C(=O)NC(C)(C)C3=O)cc2c1C1=CCN(C)CC1 | < 5 | 6.34 | –
CN(C)CCc1c(C(N)=O)[nH]c2ccc(CC3COC(=O)N3)cc12 (stereo unspecified) | < 4.5 | 4.75 | –
CCOC(=O)c1[nH]c2ccc(CCC3NC(=O)N(C)C3=O)cc2c1CCN(C)C (stereo unspecified) | 6.2 | 7.3 | –
CC(C)OC(=O)c1[nH]c2ccc(CN3C(=O)NC(C)(C)C3=O)cc2c1CCN(C)C | 5.62 | 5.62 | –
CN(C)CCc1c(Br)[nH]c2ccc(CC3COC(=O)N3)cc12 (stereo unspecified) | < 5 | 5.86 | –
CC(C)OC(=O)c1[nH]c2ccc(CCN3C(=O)NC(C)(C)C3=O)cc2c1-c1ccncc1 | < 5 | 5.25 | –
COC(=O)c1[nH]c2ccc(CN3C(=O)CNC3=O)cc2c1CCN(C)C | 5.15 | 5.41 | –
CCOC(=O)c1[nH]c2ccc(CCN3C(=O)NC(C)(C)C3=O)cc2c1CCN(C)C | 5.23 | 7.34 | –
CCOC(=O)c1[nH]c2ccc(CCN3C(=O)c4ccccc4C3=O)cc2c1CCN(C)C | 6.26 | 7.54 | –
COC(=O)c1[nH]c2ccc(CCN3C(=O)NC(C)(C)C3=O)cc2c1CCN(C)C | 5.02 | 6.88 | –
COC(=O)c1[nH]c2ccc(CN3C(=O)NC(C)(C)C3=O)cc2c1CCN(C)C | 5.03 | 6.45 | –
CN(C)CCc1c(C(=O)OC2CCCCC2)[nH]c2ccc(CCN3C(=O)NC(C)(C)C3=O)cc12 | 4.77 | 5.95 | –

Compound | pKB [1] | pKB [2] | pKB [3]
CCOC(=O)c1[nH]c2ccc(CC3COC(=O)N3)cc2c1CCN(C)C (stereo unspecified) | 5.66 | 6.12 | –
CN(C)CCc1c(C(=O)OCc2ccccc2)[nH]c2ccc(CCN3C(=O)CNC3=O)cc12 | 7.3 | 7.91 | –
CCOC(=O)c1[nH]c2ccc(CCN3C(=O)CNC3=O)cc2c1-c1ccncc1 | < 5 | 5.29 | –
CN(C)CCc1c(C#N)[nH]c2ccc(CC3COC(=O)N3)cc12 (stereo unspecified) | 4.6 | 4.8 | –
CC(C)OC(=O)c1[nH]c2ccc(CCN3C(=O)CNC3=O)cc2c1CCN(C)C | 6.57 | 6.85 | –
CCOC(=O)c1[nH]c2ccc(CCN3C(=O)c4ccccc4C3=O)cc2c1C1=CCN(C)CC1 | 5.02 | 6.42 | –
COC(=O)c1[nH]c2ccc(CCN3CCOC3=O)cc2c1CCN(C)C | < 5 | 6 | –
CCOC(=O)c1[nH]c2ccc(CCN3C(=O)CNC3=O)cc2c1C1=CCN(C)CC1 | < 5 | 5.88 | –
COC(=O)c1[nH]c2ccc(CCN3C(=O)CNC3=O)cc2c1-c1ccncc1 | < 5 | – | inactive
COC(=O)c1[nH]c2ccc(CCN3C(=O)c4ccccc4C3=O)cc2c1CCN(C)C | 5.66 | 7.39 | –
CCOC(=O)c1[nH]c2ccc(CCC3COC(=O)N3)cc2c1CCN(C)C (stereo unspecified) | 6.76 | 7.21 | –
CCOC(=O)c1[nH]c2ccc(CCN3CCCC3=O)cc2c1CCN(C)C | 5.5 | 6.1 | –
CCOC(=O)c1[nH]c2ccc(CCN3C(=O)CNC3=O)cc2c1C1CCN(C)CC1 | < 5 | < 5 | –
CC(C)OC(=O)c1[nH]c2ccc(CCN3C(=O)NC(C)(C)C3=O)cc2c1CCN(C)C | 5.8 | 6.82 | –
CN(C)CCc1c(C(=O)O)[nH]c2ccc(CCN3C(=O)CNC3=O)cc12 | < 5 | 6.17 | –
COC(=O)c1[nH]c2ccc(CCC3COC(=O)N3)cc2c1CCN(C)C (stereo unspecified) | 5.88 | 6.61 | –
